Test results from ChEMBL document CHEMBL3351380, “Antioxidant and antimicrobial studies on fused-ring pyrazolones and isoxazolones” (Bioorg Med Chem, 2014).
Values after ≈ are worked out from the molar mass of the structure shown. Active and inactive are the calls of the source. No cut-off for these calls is given here.

Columns and labels:
Escherichia coli [1] = test: Antimicrobial activity against Escherichia coli ATCC 8739 assessed as zone of inhibition at 100 ug/ml by agar well diffusion method; type: functional; conditions: for zone of inhibition at 100 µg/mL: read-out: IZ
How it was run: (§1)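 For the agar well diffusion screen, samples at 100 µg/mL were made from a stock of 10 mg in 1 mL EtOH diluted 1:1 (v/v) with Mueller-Hinton medium. The zone of inhibition was scored as 5–10 mm poor, 10–15 moderate, 15–20 good and 20–25 very good. Gentamycin and nystatin were the reference drugs. Strains were confirmed at the University of Botswana microbiology laboratory.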

[2] = Antioxidant activity assessed as DPPH radical scavenging activity after 3 hrs by spectrophotometry; type: physicochemical
How it was run: (§2)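 DPPH (0.51 mM in methanol) was mixed 1:1 by volume with the compound at several concentrations (100, 50, 25 … µg/mL range). Absorbance was read against a control, and % inhibition = (A0−As)/A0 ×100. Readings were taken at 30 min and 3 h, with ascorbic acid as the reference. Triplicate measurements.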

Pseudomonas aeruginosa [3] = test: Antimicrobial activity against Pseudomonas aeruginosa NCIMB 8295 by agar well diffusion method; type: functional
Bacillus subtilis [4] = test: Antimicrobial activity against Bacillus subtilis NCIB 3610 by agar well diffusion method; type: functional; conditions: subsp. subtilis str. NCIB 3610
Bacillus subtilis [5] = test: Antimicrobial activity against Bacillus subtilis NCIB 3610 assessed as zone of inhibition at 100 ug/ml by agar well diffusion method; type: functional; conditions: for zone of inhibition at 100 µg/mL: subsp. subtilis str. NCIB 3610, read-out: IZ; for Activity: subsp. subtilis str. NCIB 3610; how it was run: as §1
Candida albicans [6] = test: Antifungal activity against Candida albicans assessed as zone of inhibition at 100 ug/ml by agar well diffusion method; type: functional; conditions: for zone of inhibition at 100 µg/mL: read-out: IZ; how it was run: as §1
Staphylococcus aureus [7] = test: Antimicrobial activity against Staphylococcus aureus ATCC 25923 assessed as zone of inhibition at 100 ug/ml by agar well diffusion method; type: functional; conditions: for zone of inhibition at 100 µg/mL: read-out: IZ; how it was run: as §1
[8] = Metal chelating activity of the compound assessed as formation of iron complex after 20 mins by spectrophotometry; type: physicochemical
How it was run: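 Fe2+ chelation was measured by disruption of the o-phenanthroline–Fe2+ complex. O-phenanthroline (0.05% in methanol) and FeCl2 (0.1%) were mixed with the sample at various concentrations and held at room temperature for 20 min, then read at 510 nm. EDTA was the standard chelator. % chelation = (Acontrol−Asample)/Acontrol ×100, and IC50 came from plots of % chelation versus concentration. Triplicates.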

[9] = Antioxidant activity assessed as DPPH radical scavenging activity after 30 mins by spectrophotometry; type: physicochemical; how it was run: as §2
Staphylococcus aureus [10] = test: Antimicrobial activity against Staphylococcus aureus ATCC 25923 by agar well diffusion method; type: functional
Candida albicans [11] = test: Antifungal activity against Candida albicans by agar well diffusion method; type: functional
Pseudomonas aeruginosa [12] = test: Antimicrobial activity against Pseudomonas aeruginosa NCIMB 8295 assessed as zone of inhibition at 100 ug/ml by agar well diffusion method; type: functional; conditions: for zone of inhibition at 100 µg/mL: read-out: IZ; how it was run: as §1
Escherichia coli [13] = test: Antimicrobial activity against Escherichia coli ATCC 8739 by agar well diffusion method; type: functional

Compound	Activity (Escherichia coli [1])	IC50 [2]	MIC (Pseudomonas aeruginosa [3])	MIC (Bacillus subtilis [4])	zone of inhibition at 100 µg/mL (Bacillus subtilis [5])	Activity (Candida albicans [6])	Activity (Staphylococcus aureus [7])	IC50 [8]	IC50 [9]	MIC (Staphylococcus aureus [10])	MIC (Candida albicans [11])	Activity (Pseudomonas aeruginosa [12])	MIC (Escherichia coli [13])	Activity (Bacillus subtilis [5])	zone of inhibition at 100 µg/mL (Candida albicans [6])	zone of inhibition at 100 µg/mL (Pseudomonas aeruginosa [12])	zone of inhibition at 100 µg/mL (Escherichia coli [1])	zone of inhibition at 100 µg/mL (Staphylococcus aureus [7])
COc1ccc(C2=CC3=NNC(=O)C3C(c3cccc([N+](=O)[O-])c3)C2)c(OC)c1 (stereo unspecified)	inactive	39.67 µg/mL (≈ 101 µM)	inactive	2.5 µg/mL (≈ 6.35 µM)	9 mm	inactive	inactive	84.39 µg/mL (≈ 215 µM)	88.75 µg/mL (≈ 226 µM)	inactive	inactive	inactive	inactive	–	–	–	–	–
O=C1ON=C2C=C(c3ccccc3)CC(c3cccc([N+](=O)[O-])c3)C12 (stereo unspecified)	inactive	215.71 µg/mL (≈ 645 µM)	2.5 µg/mL (≈ 7.48 µM)	inactive	–	–	inactive	750.45 µg/mL (≈ 2240 µM)	312.28 µg/mL (≈ 934 µM)	inactive	2.5 µg/mL (≈ 7.48 µM)	–	inactive	inactive	10 mm	11 mm	–	–
CCOC(=O)C1C(=O)C=C(c2ccccc2)CC1c1cccc([N+](=O)[O-])c1 (stereo unspecified)	inactive	143.6 µg/mL (≈ 393 µM)	inactive	inactive	–	inactive	inactive	1028.57 µg/mL (≈ 2820 µM)	165.21 µg/mL (≈ 452 µM)	inactive	inactive	inactive	inactive	inactive	–	–	–	–
O=C(/C=C/c1cccc([N+](=O)[O-])c1)c1cccs1	–	90.73 µg/mL (≈ 350 µM)	–	–	–	–	–	1029.41 µg/mL (≈ 3970 µM)	112.29 µg/mL (≈ 433 µM)	–	–	–	–	–	–	–	–	–
COc1ccc(C2=CC3=NNC(=O)C3C(c3cccc([N+](=O)[O-])c3)C2)cc1 (stereo unspecified)	inactive	38.38 µg/mL (≈ 106 µM)	inactive	2.5 µg/mL (≈ 6.88 µM)	11 mm	inactive	inactive	85.58 µg/mL (≈ 236 µM)	86.74 µg/mL (≈ 239 µM)	inactive	inactive	inactive	inactive	–	–	–	–	–
CCOC(=O)C1C(=O)C=C(c2ccc(O)cc2)CC1c1cccc([N+](=O)[O-])c1 (stereo unspecified)	inactive	86.67 µg/mL (≈ 227 µM)	inactive	2.5 µg/mL (≈ 6.56 µM)	12 mm	–	inactive	1014 µg/mL (≈ 2660 µM)	175 µg/mL (≈ 459 µM)	inactive	2.5 µg/mL (≈ 6.56 µM)	inactive	inactive	–	13 mm	–	–	–
O=C1ON=C2C=C(c3ccc(O)cc3)CC(c3cccc([N+](=O)[O-])c3)C12 (stereo unspecified)	–	118.69 µg/mL (≈ 339 µM)	inactive	inactive	–	–	–	360.98 µg/mL (≈ 1030 µM)	202.15 µg/mL (≈ 577 µM)	2.5 µg/mL (≈ 7.14 µM)	2.5 µg/mL (≈ 7.14 µM)	inactive	2.5 µg/mL (≈ 7.14 µM)	inactive	10 mm	–	10 mm	10 mm
COc1ccc(C2=CC3=NOC(=O)C3C(c3cccc([N+](=O)[O-])c3)C2)c(OC)c1 (stereo unspecified)	inactive	140.02 µg/mL (≈ 355 µM)	inactive	inactive	–	inactive	inactive	746.04 µg/mL (≈ 1890 µM)	275 µg/mL (≈ 697 µM)	inactive	inactive	inactive	inactive	inactive	–	–	–	–
CCOC(=O)C1C(=O)C=C(c2ccc(Br)cc2)CC1c1cccc([N+](=O)[O-])c1 (stereo unspecified)	inactive	409.1 µg/mL (≈ 921 µM)	inactive	inactive	–	inactive	inactive	1148.57 µg/mL (≈ 2590 µM)	409.1 µg/mL (≈ 921 µM)	inactive	inactive	inactive	inactive	inactive	–	–	–	–
COc1ccc(C(=O)/C=C/c2cccc([N+](=O)[O-])c2)c(OC)c1	–	96.22 µg/mL (≈ 307 µM)	–	–	–	–	–	95.13 µg/mL (≈ 304 µM)	133.57 µg/mL (≈ 426 µM)	–	–	–	–	–	–	–	–	–
O=C(/C=C/c1cccc([N+](=O)[O-])c1)c1ccc(Br)cc1	–	122.8 µg/mL (≈ 370 µM)	–	–	–	–	–	202.56 µg/mL (≈ 610 µM)	170 µg/mL (≈ 512 µM)	–	–	–	–	–	–	–	–	–
GENTAMICIN	–	–	< 0.02 µg/mL	< 0.02 µg/mL	–	–	–	–	–	< 0.02 µg/mL	–	–	< 0.02 µg/mL	–	–	–	–	–
O=C1O[C@H]([C@@H](O)CO)C(O)=C1O [ASCORBIC ACID]	–	25.26 µg/mL (≈ 143 µM)	–	–	–	–	–	–	37.78 µg/mL (≈ 215 µM)	–	–	–	–	–	–	–	–	–
CCOC(=O)C1C(=O)C=C(c2cccs2)CC1c1cccc([N+](=O)[O-])c1 (stereo unspecified)	inactive	133.66 µg/mL (≈ 360 µM)	inactive	2.5 µg/mL (≈ 6.73 µM)	12 mm	–	inactive	1030.56 µg/mL (≈ 2770 µM)	208.95 µg/mL (≈ 563 µM)	inactive	2.5 µg/mL (≈ 6.73 µM)	inactive	inactive	–	8 mm	–	–	–
NYSTATIN	–	–	–	–	–	–	–	–	–	–	< 0.02 µg/mL	–	–	–	–	–	–	–
O=C1NN=C2C=C(c3cccs3)CC(c3cccc([N+](=O)[O-])c3)C12 (stereo unspecified)	–	63.78 µg/mL (≈ 188 µM)	2.5 µg/mL (≈ 7.37 µM)	0.313 µg/mL (≈ 0.922 µM)	22 mm	–	–	86.96 µg/mL (≈ 256 µM)	100.61 µg/mL (≈ 296 µM)	2.5 µg/mL (≈ 7.37 µM)	0.313 µg/mL (≈ 0.922 µM)	–	2.5 µg/mL (≈ 7.37 µM)	–	23 mm	10 mm	11 mm	9 mm
O=C(/C=C/c1cccc([N+](=O)[O-])c1)c1ccccc1	–	112.5 µg/mL (≈ 444 µM)	–	–	–	–	–	104.76 µg/mL (≈ 414 µM)	165.21 µg/mL (≈ 652 µM)	–	–	–	–	–	–	–	–	–
O=C(O)CN(CCN(CC(=O)O)CC(=O)O)CC(=O)O [EDETIC ACID]	–	–	–	–	–	–	–	50.98 µg/mL (≈ 174 µM)	–	–	–	–	–	–	–	–	–	–
O=C(/C=C/c1cccc([N+](=O)[O-])c1)c1ccc(O)cc1	–	40.67 µg/mL (≈ 151 µM)	–	–	–	–	–	84.09 µg/mL (≈ 312 µM)	92.75 µg/mL (≈ 344 µM)	–	–	–	–	–	–	–	–	–
COc1ccc(C(=O)/C=C/c2cccc([N+](=O)[O-])c2)cc1	–	92.46 µg/mL (≈ 326 µM)	–	–	–	–	–	97.32 µg/mL (≈ 344 µM)	135.27 µg/mL (≈ 478 µM)	–	–	–	–	–	–	–	–	–
